Results: ChEMBL document CHEMBL4359929, “Piperidine and piperazine inhibitors of fatty acid amide hydrolase targeting excitotoxic pathology” (Bioorg Med Chem, 2019)
pIC50: −log10 of the molar value. The source made the active and inactive calls. The rule behind the calls is not given here.

Legend:
[1] = Stability in human plasma assessed as half life; type: ADME, cell-free
Procedure, shortened: (§1)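 Stability assessed as half-life in human, rat and mouse plasma and gastric fluid, and in human, rat and mouse liver microsomal preparations.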

[2] = Stability in rat gastric fluid assessed as half life; type: ADME, tissue-based, Gastric juice; procedure, shortened: as §1
[3] = molecular target: Cannabinoid receptor 2 (Mus musculus) (UniProt P47936); test: Displacement of [3H]CP55940 from mouse CB2 receptor expressed in HEK293 cells by competition-equilibrium binding analysis; type: cell-based
Chain of Cannabinoid receptor 2 (Mus musculus) (P47936 whole entry): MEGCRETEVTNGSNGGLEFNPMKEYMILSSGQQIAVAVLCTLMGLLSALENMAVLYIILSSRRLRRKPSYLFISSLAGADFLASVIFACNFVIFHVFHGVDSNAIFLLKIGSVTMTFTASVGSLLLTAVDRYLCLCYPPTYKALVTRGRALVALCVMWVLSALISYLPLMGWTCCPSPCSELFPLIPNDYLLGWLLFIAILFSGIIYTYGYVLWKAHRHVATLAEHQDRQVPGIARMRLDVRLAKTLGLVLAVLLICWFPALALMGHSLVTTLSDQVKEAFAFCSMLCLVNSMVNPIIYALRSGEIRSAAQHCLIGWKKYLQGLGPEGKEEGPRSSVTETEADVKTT
Procedure, shortened: (§2)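 HEK293 cell membranes expressing mouse or human CB2; competition-equilibrium binding against [3H]CP-55,940.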

[4] = molecular target: Cannabinoid receptor 1 (Rattus norvegicus) (UniProt P20272); test: Displacement of [3H]CP55940 from CB1 receptor in rat brain by competition-equilibrium binding analysis
Target sequence in this assay (P20272 whole entry, looked up): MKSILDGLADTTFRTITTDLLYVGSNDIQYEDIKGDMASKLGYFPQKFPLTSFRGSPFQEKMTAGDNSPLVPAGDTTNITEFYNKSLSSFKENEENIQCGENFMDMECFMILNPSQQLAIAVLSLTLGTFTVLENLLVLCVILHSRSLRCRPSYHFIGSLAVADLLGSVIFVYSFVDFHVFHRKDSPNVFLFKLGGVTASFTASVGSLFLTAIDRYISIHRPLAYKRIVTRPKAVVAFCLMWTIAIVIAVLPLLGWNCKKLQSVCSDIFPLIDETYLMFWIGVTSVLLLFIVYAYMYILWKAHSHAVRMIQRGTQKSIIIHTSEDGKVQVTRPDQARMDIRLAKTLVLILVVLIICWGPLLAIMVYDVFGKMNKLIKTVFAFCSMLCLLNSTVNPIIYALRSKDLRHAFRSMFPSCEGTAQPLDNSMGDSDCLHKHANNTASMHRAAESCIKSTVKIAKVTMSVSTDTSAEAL

[5] = molecular target: Cannabinoid receptor 1 (Rattus norvegicus) (UniProt P20272); test: Displacement of [3H]CP55940 from CB1 receptor in rat brain by competition-equilibrium binding analysis; type: tissue-based
Procedure, shortened: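 Rat brain membranes as CB1 source; competition-equilibrium binding against [3H]CP-55,940.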
Target sequence in this assay (P20272 whole entry): as the sequence (P20272 whole entry, looked up) above

[6] = organism: Homo sapiens; test: Selectivity ratio of IC50 for human full length ABHD6 expressed in Escherichia coli cells to IC50 for human recombinant MBP-tagged FAAH expressed in Escherichia coli cells by fluorescence based assay
[7] = Stability in human liver microsomes assessed as half life; type: ADME, Microsome; procedure, shortened: as §1
[8] = Selectivity ratio of IC50 for human full length ABHD6 expressed in Escherichia coli cells to IC50 for rat recombinant His/GST-tagged FAAH expressed in Escherichia coli cells by fluorescence based assay
[9] = Stability in human gastric fluid assessed as half life; type: ADME, tissue-based, Gastric juice; procedure, shortened: as §1
[10] = Ratio of IC50 for rat recombinant His/GST-tagged FAAH expressed in Escherichia coli cells to IC50 for human recombinant MBP-tagged FAAH expressed in Escherichia coli cells by fluorescence based assay
[11] = organism: Homo sapiens; test: Selectivity ratio of IC50 for human recombinant His-tagged MGL expressed in Escherichia coli BL21 DE3 cells to IC50 for human recombinant MBP-tagged FAAH expressed in Escherichia coli cells by fluorescence based assay
[12] = Stability in mouse liver microsomes assessed as half life; type: ADME, Microsome; procedure, shortened: as §1
[13] = molecular target: T1, Fatty-acid amide hydrolase 1 (Rattus norvegicus, UniProt P97612); test: Inhibition of rat recombinant His/GST-tagged FAAH expressed in Escherichia coli cells using AAMCA as substrate incubated for 15 mins followed by substrate addition and measured after every 20 mins for 4 hrs by fluorescence based assay
T1 sequence (P97612 whole entry): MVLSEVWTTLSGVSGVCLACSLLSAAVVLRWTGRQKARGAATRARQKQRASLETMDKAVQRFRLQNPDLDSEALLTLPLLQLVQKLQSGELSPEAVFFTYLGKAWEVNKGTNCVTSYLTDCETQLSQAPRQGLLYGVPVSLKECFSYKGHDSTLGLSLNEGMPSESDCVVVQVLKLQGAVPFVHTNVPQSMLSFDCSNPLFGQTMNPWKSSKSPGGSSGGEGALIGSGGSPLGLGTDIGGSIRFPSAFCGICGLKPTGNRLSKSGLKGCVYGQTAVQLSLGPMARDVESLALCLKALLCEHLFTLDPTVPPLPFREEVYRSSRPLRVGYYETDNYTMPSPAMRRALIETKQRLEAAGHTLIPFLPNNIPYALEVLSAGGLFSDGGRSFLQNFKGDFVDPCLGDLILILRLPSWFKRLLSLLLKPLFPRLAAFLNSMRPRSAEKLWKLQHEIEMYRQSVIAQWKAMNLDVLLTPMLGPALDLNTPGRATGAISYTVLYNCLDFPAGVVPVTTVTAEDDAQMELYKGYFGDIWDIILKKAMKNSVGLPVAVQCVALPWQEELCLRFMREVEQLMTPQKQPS
Procedure, shortened: (§3)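 Fluorescent enzyme assay in throughput format. Human recombinant FAAH or purified rat FAAH used arachidonoyl 7-amino-4-methylcoumarin amide as substrate; human recombinant MGL was run by a similar fluorometric procedure.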

[14] = Stability in mouse plasma assessed as half life; type: ADME, cell-free; procedure, shortened: as §1
[15] = Stability in mouse gastric fluid assessed as half life; type: ADME, tissue-based, Gastric juice; procedure, shortened: as §1
[16] = molecular target: Cannabinoid receptor 2 (Homo sapiens) (UniProt P34972); test: Displacement of [3H]CP55940 from human CB2 receptor expressed in HEK293 cells by competition-equilibrium binding analysis; type: cell-based; procedure, shortened: as §2
Chain of Cannabinoid receptor 2 (Homo sapiens) (P34972 whole entry): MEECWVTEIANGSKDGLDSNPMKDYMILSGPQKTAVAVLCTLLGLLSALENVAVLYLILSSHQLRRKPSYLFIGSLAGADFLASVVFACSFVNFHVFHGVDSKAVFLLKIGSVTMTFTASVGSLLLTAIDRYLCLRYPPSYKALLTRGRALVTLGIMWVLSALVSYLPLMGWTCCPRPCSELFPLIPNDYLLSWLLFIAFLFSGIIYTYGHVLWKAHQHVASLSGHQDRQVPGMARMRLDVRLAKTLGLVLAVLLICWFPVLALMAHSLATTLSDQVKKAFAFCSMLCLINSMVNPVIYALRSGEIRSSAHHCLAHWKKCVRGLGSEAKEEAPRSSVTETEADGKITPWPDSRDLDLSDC

[17] = molecular target: T2, Fatty-acid amide hydrolase 1 (Homo sapiens, UniProt O00519); test: Inhibition of human recombinant MBP-tagged FAAH expressed in Escherichia coli cells using AAMCA as substrate incubated for 15 mins followed by substrate addition and measured after every 20 mins for 4 hrs by fluorescence based assay; procedure, shortened: as §3
T2 sequence (O00519 whole entry): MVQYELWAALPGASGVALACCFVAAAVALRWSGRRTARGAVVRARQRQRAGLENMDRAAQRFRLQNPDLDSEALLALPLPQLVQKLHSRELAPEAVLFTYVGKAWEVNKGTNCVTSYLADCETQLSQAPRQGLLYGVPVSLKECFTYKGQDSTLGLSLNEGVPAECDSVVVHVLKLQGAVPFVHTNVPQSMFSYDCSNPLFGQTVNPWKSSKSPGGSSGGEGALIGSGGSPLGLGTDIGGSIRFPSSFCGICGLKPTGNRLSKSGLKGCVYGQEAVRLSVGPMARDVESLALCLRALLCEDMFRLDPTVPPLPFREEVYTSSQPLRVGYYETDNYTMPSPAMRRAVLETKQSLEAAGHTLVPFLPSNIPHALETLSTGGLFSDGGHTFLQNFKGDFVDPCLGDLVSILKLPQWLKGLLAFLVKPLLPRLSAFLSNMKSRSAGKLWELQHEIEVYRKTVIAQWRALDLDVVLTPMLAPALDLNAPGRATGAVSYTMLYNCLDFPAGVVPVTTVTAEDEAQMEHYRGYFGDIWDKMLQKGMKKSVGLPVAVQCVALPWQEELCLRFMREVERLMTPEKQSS

[18] = Selectivity ratio of IC50 for human recombinant His-tagged MGL expressed in Escherichia coli BL21 DE3 cells to IC50 for rat recombinant His/GST-tagged FAAH expressed in Escherichia coli cells by fluorescence based assay
[19] = molecular target: T3, Monoglyceride lipase (Homo sapiens, UniProt Q99685); test: Inhibition of human recombinant His-tagged MGL expressed in Escherichia coli BL21 DE3 cells using AHMMCE as substrate preincubated with enzyme for 15 mins followed by substrate addition and measured after every 15 mins for 3 hrs by fluorescence based assay; procedure, shortened: as §3
T3 sequence (Q99685 whole entry): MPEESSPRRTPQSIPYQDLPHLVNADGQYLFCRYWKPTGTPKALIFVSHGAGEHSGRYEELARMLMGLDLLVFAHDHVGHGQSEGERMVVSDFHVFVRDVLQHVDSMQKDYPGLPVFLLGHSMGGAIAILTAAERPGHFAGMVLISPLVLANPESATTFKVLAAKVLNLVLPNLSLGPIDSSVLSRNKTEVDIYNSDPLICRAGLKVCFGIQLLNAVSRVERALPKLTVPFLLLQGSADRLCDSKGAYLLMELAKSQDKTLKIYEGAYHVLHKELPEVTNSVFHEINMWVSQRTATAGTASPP

[20] = Stability in rat liver microsomes assessed as half life; type: ADME, Microsome; procedure, shortened: as §1
[21] = Stability in rat plasma assessed as half life; type: ADME, cell-free; procedure, shortened: as §1
[22] = Drug concentration in plasma (unknown origin) at 2 mg/kg, iv measured after 15 mins; type: ADME, organism-based
Procedure, shortened: (§4)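 Cassette pharmacokinetics: compounds given together at 2 mg/kg iv; brain and plasma levels (µg/mL) measured at 15 min.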

[23] = Drug concentration in brain (unknown origin) at 2 mg/kg, iv measured after 15 mins; type: ADME, organism-based; conditions: read-out: Ct; procedure, shortened: as §4
[24] = molecular target: T4, Fatty-acid amide hydrolase 1 (Homo sapiens) (UniProt O00519); test: Inhibition of human recombinant MBP-tagged FAAH expressed in Escherichia coli cells at 1 uM using AAMCA as substrate incubated for 15 mins followed by substrate addition and measured after every 20 mins for 4 hrs by fluorescence based assay relative to control
T4 sequence (whole entry): T2 sequence (O00519 whole entry)
Procedure, shortened: (§5)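 Fluorescent FAAH assay with arachidonoyl 7-amino-4-methylcoumarin amide as substrate; compound tested at a single concentration of 1 µM; percent inhibition reported.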

[25] = molecular target: T5, Monoglyceride lipase (Homo sapiens) (UniProt Q99685); conditions: at 1 µM
T5 sequence (whole entry): T3 sequence (Q99685 whole entry)

[26] = molecular target: T6, Fatty-acid amide hydrolase 1 (Rattus norvegicus) (UniProt P97612); test: Inhibition of rat recombinant His/GST-tagged FAAH expressed in Escherichia coli cells at 1 uM using AAMCA as substrate incubated for 15 mins followed by substrate addition and measured after every 20 mins for 4 hrs by fluorescence based assay relative to control; procedure, shortened: as §5
T6 sequence (whole entry): T1 sequence (P97612 whole entry)

[27] = molecular target: T6, Fatty-acid amide hydrolase 1 (Rattus norvegicus); test: Inhibition of FAAH in rat brain at 10 uM incubated for 30 mins followed by incubation with FP-Rh probe for 45 mins by ABPP assay; type: tissue-based
Procedure, shortened: (§6)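 Gel-based competitive ABPP on rat brain membrane homogenates (10 mg/mL protein). Compound at 1 and 10 μM or DMSO for 30 min at room temperature, then 10 μM rhodamine-tagged fluorophosphonate probe for 45 min at room temperature. FAAH was run with a reference FAAH inhibitor at 10 μM as positive control. Serine hydrolase labelling read by in-gel fluorescence.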

[28] = molecular target: T7, Monoacylglycerol lipase ABHD6 (Rattus norvegicus) (UniProt Q5XI64); test: Inhibition of ABHD6 in rat brain at 10 uM incubated for 30 mins followed by incubation with FP-Rh probe for 45 mins by ABPP assay; type: tissue-based; procedure, shortened: as §6
T7 sequence (whole entry): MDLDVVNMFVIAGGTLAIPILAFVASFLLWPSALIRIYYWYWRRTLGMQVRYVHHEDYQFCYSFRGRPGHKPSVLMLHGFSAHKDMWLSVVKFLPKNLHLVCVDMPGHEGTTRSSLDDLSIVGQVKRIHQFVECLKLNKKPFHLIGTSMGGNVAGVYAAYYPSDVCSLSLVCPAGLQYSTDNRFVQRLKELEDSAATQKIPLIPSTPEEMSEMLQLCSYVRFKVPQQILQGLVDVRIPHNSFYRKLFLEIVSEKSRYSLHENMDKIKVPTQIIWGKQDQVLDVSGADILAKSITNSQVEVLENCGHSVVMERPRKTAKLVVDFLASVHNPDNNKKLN

[29] = molecular target: T8, Monoglyceride lipase (Rattus norvegicus) (UniProt Q8R431); test: Inhibition of MGL in rat brain at 10 uM incubated for 30 mins followed by incubation with FP-Rh probe for 45 mins by ABPP assay; type: tissue-based; procedure, shortened: as §6
T8 sequence (whole entry): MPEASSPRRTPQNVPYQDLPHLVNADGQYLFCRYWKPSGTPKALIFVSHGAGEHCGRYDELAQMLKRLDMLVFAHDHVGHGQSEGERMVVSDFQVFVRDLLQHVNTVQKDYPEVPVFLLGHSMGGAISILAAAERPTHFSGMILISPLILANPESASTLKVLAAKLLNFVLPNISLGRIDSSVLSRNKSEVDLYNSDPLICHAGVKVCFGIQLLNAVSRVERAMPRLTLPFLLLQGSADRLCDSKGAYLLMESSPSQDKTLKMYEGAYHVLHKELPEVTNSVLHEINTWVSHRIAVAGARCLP

Row | Compound | half-life [1] | half-life [2] | Activity [3] | Activity [4] | Activity [5] | Ratio IC50 [6] | half-life [7] | Ratio IC50 [8] | half-life [9] | Ratio IC50 [10] | Ratio IC50 [11] | half-life [12] | pIC50 [13] | half-life [14] | half-life [15] | Activity [16] | pIC50 [17] | Ratio IC50 [18] | pIC50 [19] | half-life [20] | further results
1 | O=C(Oc1cccc(N2CCS(=O)(=O)CC2)c1)N1CCC(c2ccc(N3CCCC3)cc2)CC1 | > 60 min | > 60 min | inactive | inactive | inactive | > 1000 | 15 to 25 min | > 1000 | > 60 min | 2 to 3 | > 1000 | 15 to 25 min | 8.20 | > 60 min | > 60 min | inactive | 8.46 | > 1000 | < 6.00 | 15 to 25 min | half-life [21]: > 60 min
2 | CN(C)c1ccc(C2CCN(C(=O)Oc3cccc(N4CCS(=O)(=O)CC4)c3)CC2)cc1 | > 60 min | > 60 min | inactive | inactive | inactive | > 1000 | 15 to 25 min | > 1000 | > 60 min | 2 to 3 | > 1000 | 15 to 25 min | 8.16 | > 60 min | > 60 min | inactive | 8.62 | > 1000 | < 6.00 | 15 to 25 min | concentration at 0.25 h [22]: 746 ng/mL; concentration at 0.25 h [23]: 1110 ng/mL; half-life [21]: > 60 min
3 | O=C(Nc1cccc(N2CCS(=O)(=O)CC2)c1)N1CCC(c2ccccc2)CC1 |  |  | inactive | inactive | inactive |  |  |  |  |  |  |  |  |  |  | inactive |  |  |  |  | inhibition [24]: inactive; inhibition [25]: inactive; inhibition [26]: inactive
4 | O=C(Nc1cccc(N2CCS(=O)(=O)CC2)c1)N1CCN(c2ccccc2)CC1 |  |  | inactive | inactive | inactive |  |  |  |  |  |  |  |  |  |  | inactive |  |  |  |  | inhibition [24]: inactive; inhibition [25]: inactive; inhibition [26]: inactive
5 | O=C(Nc1cccnn1)N1CCC(=Cc2cccc(Oc3ccc(C(F)(F)F)cn3)c2)CC1 |  |  |  |  |  |  |  |  |  |  |  |  |  |  |  |  |  |  |  |  | inhibition [27]: Active; inhibition [28]: inactive; inhibition [29]: inactive
